Measured values taken from the M2OR odorant receptor database.

Molecular target: T1, OR8D1 (Homo sapiens) (UniProt Q8WZ84)
T1 sequence (whole entry): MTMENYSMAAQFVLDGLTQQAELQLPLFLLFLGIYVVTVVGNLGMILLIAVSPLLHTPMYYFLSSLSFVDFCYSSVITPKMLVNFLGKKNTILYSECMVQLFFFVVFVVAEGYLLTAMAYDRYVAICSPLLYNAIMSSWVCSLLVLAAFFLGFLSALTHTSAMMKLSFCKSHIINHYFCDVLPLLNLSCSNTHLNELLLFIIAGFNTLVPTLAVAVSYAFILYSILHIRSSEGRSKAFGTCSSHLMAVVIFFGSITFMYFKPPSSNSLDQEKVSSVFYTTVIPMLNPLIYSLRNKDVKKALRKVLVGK
Conditions: stereoisomer not certain
Summary of the method: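 Each receptor–molecule pair is labelled responsive or non-responsive (inactive) according to whether the original authors judged the measured signal statistically different from baseline. The data were taken from the main text and supplementary material of published papers and checked for typos and inconsistencies. Assay methods differed by source, with transient luciferase assays in mammalian cell lines being common.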
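Also: active if original authors judged signal statistically different from baseline.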

Odorant receptor agonist call, inactive:
C=Cc1ccc(O)cc1
CSC
CCCCC1CCC(=O)O1 (configuration not stated)
CC=CC(=O)C(C)CC (configuration not stated)
CC(=O)C1=NCCS1
CCC=CCCC=CCO
CCC=CCCOC(C)=O
CCCCC(C)CCC(=O)O (configuration not stated)
CCOC(=O)CCC(C)C
CCOC(=O)C(C)CC (configuration not stated)
CCOC(=O)C1CCCCC1
Cc1ccc(C(C)C)cc1
CC(=O)OCC=Cc1ccccc1
CCCC(O)CC(=O)OCC (configuration not stated)
CCC(=O)C(C)=O
CCOC(C)OCC
CCO
CCCCCCC=CC=O
CCC=CCCC=CC=O
CC1=CCC(C(C)C)C=C1 (configuration not stated)
CCCSSSCCC
CC(C)=CCCC(C)=CCO
CCCCCCO
Cc1cccc(C)c1O
C=C(C)C1CC=C(C)CC1 (configuration not stated)
CCCCCCCC(=O)OCC
CCCC(=O)OCC
CC(=O)c1cnccn1
C=Cc1ccc(O)c(OC)c1
CCC(C)c1nccnc1OC (configuration not stated)
CC(=O)C(C)O (configuration not stated)
CCCCC(CC)CCC(=O)O (configuration not stated)
CCCc1ccc(O)c(OC)c1
COc1nccnc1CC(C)C
CCCCCC=CC=O
CCCC(=O)OC
CCCC(=O)C(C)CC (configuration not stated)
